# Published values of several laboratories.
# Lines come from different studies, so protocols differ.
# Target: Angiopoietin-1 receptor (TEK, Homo sapiens, UniProt Q02763)
SMILES,observed,action,technique,concentration,quantity,value
CCCCC(=O)Nc1ccc(-c2ccc3ncn(CCC)c(=O)c3c2)cn1,binding,,competition with immobilised ligand,0.5 µM,remaining binding,94%
C#Cc1cnc(Nc2ccnc(CO)c2)nc1Nc1ccccc1S(C)(=O)=NC#N (centres unmarked),cell-free assay,,,1 µM,remaining signal,46%
C=CC(=O)N1CCC([C@@H]2CCNc3c(C(N)=O)c(-c4ccc(Oc5ccccc5)cc4)nn32)CC1,cell-free assay,,,1 µM,inhibition,0%
COc1ccc2oc(-c3ccc4nc(N)oc4c3)c/c(=N\c3ccccc3NC(=O)CCN)c2c1,cell-free assay,,,1 µM,remaining signal,87%
COc1ccc2[nH]c3c4[nH]c5ccc(OC)cc5c4c4c(c3c2c1)C(=O)NC4=O,binding,,competition with immobilised ligand,1 µM,remaining binding,100%
CC#CC(=O)N1CCC[C@H]1c1nc(-c2ccc(C(=O)Nc3ccccn3)cc2)c2c(N)nccn12,enzyme activity,inhibitor,,1 µM,inhibition,0%
C[C@H]1CC[C@H](n2c3cnccc3c3cnc(Nc4ccc5c(n4)CCN(C(=O)CO)C5)nc32)CC1,cell-free assay,,competition with immobilised ligand,1 µM,remaining binding,92%
N#Cc1ccc(NC(=O)Nc2ccccc2)cc1,cell-free assay,,competition with immobilised ligand,25 µM,remaining binding,98%
